The results in this text go back to ChEMBL document CHEMBL4725282, “Discovery of a Conformationally Constrained Oxazolidinone with Improved Safety and Efficacy Profiles for the Treatment of Multidrug-Resistant Tuberculosis” (J Med Chem, 2020).

Molecules are shown by their SMILES.

Series [1] is described as follows: Toxicity in female Sprague-Dawley rat assessed as change in mean platelet volume at 450 mg/kg/day, po administered for 4 weeks followed by 2 week recovery period (Rvb =7.1 +/- 0.5 fL). Type of series: organism-based. Particulars: in vivo, 672 h.
A short description of series [2]: Toxicity in female Sprague-Dawley rat assessed as change in mean corpuscular volume at 150 mg/kg/day, po administered for 4 weeks followed by 2 week recovery period (Rvb =56.1 +/- 0.8 fL). Particulars: in vivo, 672 h. It is filed as organism-based.
Series [3] can be described thus: Toxicity in female Sprague-Dawley rat assessed as change in mean platelet volume at 150 mg/kg/day, po administered for 4 weeks followed by 2 week recovery period (Rvb =7.1 +/- 0.5 fL). Type of series: organism-based. Particulars: in vivo, 672 h.
Series [4] can be described thus: Toxicity in male Sprague-Dawley rat assessed as change in mean corpuscular hemoglobin at 50 mg/kg/day, po administered for 4 weeks followed by 2 week recovery period (Rvb =18.3 +/- 0.4 pg). Type of series: organism-based. Particulars: in vivo, 672 h.
Series [5] in a line: Apparent permeability in human Caco-2 cells at 50 uM after 1 hr by UPLC analysis. Type of series: ADME, cell-based. The essentials:
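Caco-2 monolayers on Transwells, cultured 21 days, TEER required >500 Ω×cm². Compound at 50 μM added apically, 1 h at 37 °C. Transported compound quantified by UPLC. Papp = (dQ/dt)/(C0×A).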

Series [6] is described as follows: Toxicity in female Sprague-Dawley rat assessed as change in reticulocyte level at 450 mg/kg/day, po administered for 4 weeks followed by 2 week recovery period (Rvb =2.85 +/- 0.53 %). Particulars: in vivo, 672 h. It is filed as organism-based.
Series [7] is described as follows: Toxicity in female Sprague-Dawley rat assessed as ophthalmic changes at 50 to 450 mg/kg/day, po administered for 4 weeks measured post last dose. Type of series: organism-based. Particulars: in vivo, 672 h, dose 50-450 mg/kg/day. In a few lines:
(§1)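 SD rats, 6-7 weeks old (96 in total), split into vehicle, 50, 150 and 450 mg/kg/day groups of 12 females and 12 males each, given oral doses once daily for 4 weeks, then 2 weeks of recovery. Mortality, body weight, food intake, eyes, urine and neuropsychic signs were observed. Organ and bone marrow histopathology was done on 8 rats per sex per group after the last dose and on the remaining 4 per sex after 14 days of recovery.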

Series [8] can be described thus: Genotoxicity in CHO-WBL cells assessed as chromosome aberration at 20 to 150 ug/ml measured after 20 hrs in absence of S9 fraction by Giemsa staining based. Type of series: toxicity, cell-based, Cricetulus griseus. Particulars: chinese hamster, dose 20-150 µg/ml. In a few lines:
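CHO-WBL cells in McCoy's 5A with 10% FBS, seeded 20-24 h before treatment. Compound in DMSO, with or without serum-free S-9 mix. Treatment either 3 h, then HBSS wash and 17 h further culture, or 20 h; harvest at 20 h from treatment start. Colcemid 0.1 μg/mL for the final 2 h, hypotonic KCl, methanol:acetic acid fixation, Giemsa stain. 300 metaphases per concentration (150 per duplicate flask) scored.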

Series [9] in a line: Toxicity in male Sprague-Dawley rat assessed as change in lymphocyte level at 50 mg/kg/day, po administered for 4 weeks followed by 2 week recovery period (Rvb =77.4 +/- 3.7 %). Particulars: in vivo, 672 h. It is filed as organism-based.
Series [10] can be described thus: Toxicity in female Sprague-Dawley rat assessed as change in mean corpuscular hemoglobin at 450 mg/kg/day, po administered for 4 weeks followed by 2 week recovery period (Rvb =18.5 +/- 0.6 pg). It is filed as organism-based. Particulars: in vivo, 672 h.
The nature of series [11]: Toxicity in male Sprague-Dawley rat assessed as ophthalmic changes at 50 to 450 mg/kg/day, po administered for 4 weeks followed by 2 week recovery period. Particulars: in vivo, 1008 h, dose 50-450 mg/kg/day, time 6 weeks. It is filed as organism-based.
Series [12] can be described thus: Toxicity in male Sprague-Dawley rat assessed as change in hemoglobin count at 150 mg/kg/day, po administered for 4 weeks followed by 2 week recovery period (Rvb =144 +/- 5 g/L). It is filed as organism-based. Particulars: in vivo, 672 h.
Series [13] in a line: Toxicity in male Sprague-Dawley rat assessed as histopathological changes at 50 to 450 mg/kg/day, po administered for 4 weeks followed by 2 week recovery period. Type of series: organism-based. Particulars: in vivo, 672 h, dose 50-450 mg/kg/day.
Series [14] is described as follows: Half life in Sprague-Dawley rat hepatocytes at 2 uM by LC-MS/MS analysis. It is filed as ADME, cell-based, Hepatocyte. In a few lines: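 Hepatocytes (male CD-1 mouse, male SD rat, male beagle dog, male cynomolgus monkey, pooled human), final 1 μM compound and 1 million cells/mL, made by mixing 2 μM compound with 2 million cells/mL. Incubated at 37 °C in a CO2 incubator; sampled at 0, 15, 30, 60, 90 and 120 min. Quenched with methanol/ACN containing 0.1% formic acid. Parent remaining measured by LC-MS/MS.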

Series [15] can be described thus: Oral bioavailability in Balb/c mouse at 25 mg/kg by LC-MS/MS analysis. It is filed as ADME, organism-based. Particulars: in vivo. In a few lines:
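Female BALB/c mice, 20-25 g, five per route. Dosed 25 mg/kg p.o. in 0.5% carboxymethyl cellulose or 2.5 mg/kg i.v. in 10% DMSO/saline. Blood sampled 5 min-72 h (p.o.) or 2 min-48 h (i.v.), quantified by LC/MS/MS with ESI+. Parameters by non-compartmental analysis; F = (AUCpo×dose_iv)/(AUCiv×dose_po)×100%.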

Series [16] can be described thus: Toxicity in male Sprague-Dawley rat assessed as changes in neuropsychic symptoms at 50 to 450 mg/kg/day, po administered for 4 weeks followed by 2 week recovery period measured during last 24 hrs of recovery period. Particulars: in vivo, 672 h, dose 50-450 mg/kg/day. Type of series: organism-based. The essentials:
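SD rats aged 6-7 weeks, 12 male and 12 female per group, in four groups: vehicle control, 50, 150 and 450 mg/kg/day. Dosing was oral, once daily, for 4 weeks, then a 2-week recovery period. Clinical symptoms were observed starting before administration. 8 per sex were dissected after the last dose and the remaining 4 per sex after 14 days of recovery.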

Series [17] can be described thus: Toxicity in male Sprague-Dawley rat assessed as body weight loss at 50 to 450 mg/kg/day, po administered for 4 weeks measured at 1 week interval. Particulars: in vivo, 672 h, dose 50-450 mg/kg/day. It is filed as organism-based. The essentials:
as §1

The next series addresses Cytochrome P450 2C19 (Homo sapiens, UniProt P33261). As to the kind of experiment: Inhibition of CYP2C19 in human liver microsomes after 20 mins by LC-MS/MS analysis. It is filed as ADME. In a few lines: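 Human liver microsomes (0.2 mg/mL) in phosphate buffer, 20 min incubation with compound at 0.1-50 μM alongside isoform-specific substrates and a positive control. Substrate remaining monitored by LC-MS/MS at each concentration; IC50 derived.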

Series [18] is described as follows: Toxicity in female Sprague-Dawley rat assessed as mortality at 50 to 450 mg/kg/day, po administered for 4 weeks. It is filed as organism-based. Particulars: in vivo, 672 h, dose 50-450 mg/kg/day. The essentials:
as §1

The nature of series [19]: Toxicity in female Sprague-Dawley rat assessed as change in neutrophil level at 150 mg/kg/day, po administered for 4 weeks followed by 2 week recovery period (Rvb =18.5 +/- 5.3 %). It is filed as organism-based. Particulars: in vivo, 672 h.
A short description of series [20]: Toxicity in male Sprague-Dawley rat assessed as change in lymphocyte level at 450 mg/kg/day, po administered for 4 weeks followed by 2 week recovery period (Rvb =77.4 +/- 3.7 %). Particulars: in vivo, 672 h. Type of series: organism-based.
Series [21] is described as follows: Toxicity in male Sprague-Dawley rat assessed as change in red blood cell count at 50 mg/kg/day, po administered for 4 weeks followed by 2 week recovery period (Rvb =7.86 +/- 0.32 10^12/L). It is filed as organism-based. Particulars: in vivo, 672 h.
The nature of series [22]: Toxicity in female Sprague-Dawley rat assessed as change in hematocrit level at 150 mg/kg/day, po administered for 4 weeks followed by 2 week recovery period (Rvb =41.1 +/- 1.4 %). It is filed as organism-based. Particulars: in vivo, 672 h.

Chain of Cytochrome P450 2C19 (P33261 whole entry, canonical isoform): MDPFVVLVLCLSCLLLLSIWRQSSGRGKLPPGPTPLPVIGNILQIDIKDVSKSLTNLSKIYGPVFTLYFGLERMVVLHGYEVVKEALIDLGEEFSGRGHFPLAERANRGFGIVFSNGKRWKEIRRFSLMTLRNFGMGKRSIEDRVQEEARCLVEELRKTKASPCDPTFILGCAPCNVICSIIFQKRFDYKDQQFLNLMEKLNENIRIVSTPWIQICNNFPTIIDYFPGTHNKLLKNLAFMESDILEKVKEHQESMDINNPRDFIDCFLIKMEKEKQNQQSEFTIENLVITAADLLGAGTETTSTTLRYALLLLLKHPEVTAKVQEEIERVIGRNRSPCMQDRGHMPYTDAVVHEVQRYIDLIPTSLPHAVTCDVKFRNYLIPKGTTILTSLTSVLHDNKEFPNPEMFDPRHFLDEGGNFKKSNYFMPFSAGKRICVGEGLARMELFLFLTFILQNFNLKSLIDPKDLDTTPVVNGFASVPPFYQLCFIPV

In general, Papp refers to a coefficient for how fast a substance crosses the barrier. For orientation: half-life means the time needed for the level to fall by half in the phase considered. Broadly, the bioavailability is the share of a dose that reaches the circulation, judged against a reference dose that is usually intravenous. A high value points to good availability. By IC50 is commonly meant the concentration at which inhibition is half-maximal. High values mean a need for much substance, low ones inhibition by little substance. In the case of `CC(=O)NC[C@@H]1OC(=O)N2c3cc(F)c(N4CCSCC4)cc3OC[C@@H]12`, the Activity in [1] is listed as 7.5 fL; in [2], 56.6 fL; in series [3], 7.4 fL; in [4] it was 18.7 pg; in series [6] it was 2.93%; in series [7] it was “Non-Toxic”. Moreover, the Activity entry in series [8] is listed as “Non-Toxic”; in series [9], 82%; in series [10], 18.7 pg; in series [11] it was “Non-Toxic”; in series [12], 141 g/L; in series [13], “Non-Toxic”. Further, the Activity entry in [16] is given as “Non-Toxic”; in series [17], “Non-Toxic”; in series [18], “Non-Toxic”; in [19], 12.2%; in [20], 80.7%; in [21], 7.29 10^12/L. Besides, the Activity in series [22] was found to be 37.4%. Moreover, the Papp at 1 h, 50 µM in series [5] was found to be 67.6 ×10⁻⁶ cm/s. The same compound came in with a half-life at 2 µM in series [14] of 1.67 h. The bioavailability in [15] stood at 55.9%. Besides, 48.2 µM corresponded to half-maximal inhibition on Cytochrome P450 2C19 (IC50).
